The source of these data is ChEMBL document CHEMBL3044755, “5-Methyl-1,2,3-thiadiazoles synthesized via ugi reaction and their fungicidal and antiviral activities” (J Agric Food Chem, 2010).

Assay type in all cases: functional
The subject of assay [1] is Thanatephorus cucumeris. Description: Fungicidal activity against Thanatephorus cucumeris at 50 ug/ml by growth inhibition method. Conditions: read-out: GI. Summed up: (§1)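 Mycelial growth inhibition on potato dextrose agar. The panel covered Alternaria solani, Botrytis cinerea, Cercospora arachidicola, C. beticola, Colletotrichum lagenarium, Fusarium oxysporum, Gibberella zeae, Puccinia triticina, Phytophthora infestans, Physalospora piricola, Pellicularia sasakii and Rhizoctonia solani.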

Assay [2] relates to Tobacco mosaic virus. Nature of the assay: In vitro antiviral activity against Tobacco mosaic virus (TMV) infected tobacco leaves at 500 ug/ml.
Assay [3] relates to Mycosphaerella arachidis. Description: Fungicidal activity against Mycosphaerella arachidis at 50 ug/ml by growth inhibition method. Conditions: read-out: GI. Summed up:
as §1

Assay [4] relates to Tobacco mosaic virus. Nature of the assay: In vitro antiviral activity against Tobacco mosaic virus (TMV) infected tobacco leaves at 100 ug/ml.
Assay [5] concerns Cercospora beticola. Description: Fungicidal activity against Cercospora beticola at 50 ug/ml by growth inhibition method. Conditions: read-out: GI. Summed up: as §1
The subject of assay [6] is Fusarium graminearum. Nature of the assay: Fungicidal activity against Fusarium graminearum at 50 ug/ml by growth inhibition method. The settings on record: read-out: GI. Summed up: as §1
Assay [7] has as its system Rhizoctonia solani. Nature of the assay: Fungicidal activity against Rhizoctonia solani at 50 ug/ml by growth inhibition method. The settings on record: read-out: GI. Summed up:
as §1

Assay [8] concerns Colletotrichum lagenaria. Nature of the assay: Fungicidal activity against Colletotrichum lagenaria at 50 ug/ml by growth inhibition method. The settings on record: read-out: GI. Summed up:
as §1

Assay [9] concerns Alternaria solani. Description: Fungicidal activity against Alternaria solani at 50 ug/ml by growth inhibition method. The settings on record: read-out: GI. Summed up:
as §1

Assay [10] relates to Botryosphaeria berengeriana. Description: Fungicidal activity against Botryosphaeria berengeriana at 50 ug/ml by growth inhibition method. The settings on record: read-out: GI. Summed up:
as §1

In assay [11] the test system is Puccinia triticina. Description: Fungicidal activity against Puccinia triticina at 50 ug/ml by growth inhibition method. The settings on record: read-out: GI. Summed up:
as §1

Assay [12] concerns Phytophthora infestans. Nature of the assay: Fungicidal activity against Phytophthora infestans at 50 ug/ml by growth inhibition method. Conditions: read-out: GI. Summed up: as §1

With `Cc1ccc(N(C(=O)c2nnsc2C)C(C(=O)NC(C)C)c2ccc(F)cc2)cc1F` (stereo not drawn), the inhibition of growth at 50 µg/mL was 0% in assay [1]; 0% in assay [3]; 25% in assay [5]; 27% in assay [6]; 22% in assay [7]; 0% in assay [8]. Besides, the inhibition of growth at 50 µg/mL in assay [9], in assay [10], in assay [11] and in assay [12] was 0% each time. In assay [2], testing at 500 µg/mL gave an inhibition of 51%. The same molecule came in with an inhibition at 100 µg/mL in assay [4] of 18%.

For the molecule `Cc1ccc(C(C(=O)NC2CCCCC2)N(C(=O)c2nnsc2C)c2ccc(C)c(F)c2)cc1` (stereo not drawn), the inhibition of growth at 50 µg/mL in [1] turned out to be 15%; in [3], 27%; in assay [5], 25%; in assay [6] it was 0%; in assay [7], 2%; in assay [8], 14%. Moreover, the inhibition of growth at 50 µg/mL amounted to 0% in [9], 8% in assay [10], 0% in assay [11] and 25% in assay [12]. The molecule further came in with an inhibition at 500 µg/mL in assay [2] of 53%. Further, testing at 100 µg/mL in assay [4] gave an inhibition of 21%.

For the molecule `Cc1ccc(N(C(=O)c2nnsc2C)C(C(=O)NC(C)C)c2ccccc2O)cc1F` (stereo not drawn), the inhibition of growth at 50 µg/mL in assay [1] worked out at 41%; in assay [3] it was 0%; in assay [5] it was 0%; in [6] it was 50%; in assay [7], 26%; in assay [8], 50%. The inhibition of growth at 50 µg/mL in assay [9] was 0%; in assay [10], 19%; in [11], 0%; in assay [12], 0%. For the same molecule, the inhibition at 500 µg/mL in assay [2] is 56%. For the same molecule, the inhibition at 100 µg/mL in assay [4] was determined as 27%.

In the case of `Cc1ccc(N(C(=O)c2nnsc2C)C(C(=O)NC(C)C)c2cccc(Cl)c2)cc1F` (stereo not drawn), the inhibition of growth at 50 µg/mL in assay [1] was 4%; in assay [3], 0%; in assay [5], 13%; in assay [6] it was 0%; in [7] it was 22%; in assay [8] it was 0%. Besides, the inhibition of growth at 50 µg/mL in assay [9], in assay [10], in assay [11] and in [12] was 0% in each case. The molecule further gave an inhibition at 500 µg/mL in assay [2] of 66%. Further, the inhibition at 100 µg/mL in [4] was determined as 32%.

Regarding `Cc1ccc(N(C(=O)c2nnsc2C)C(C(=O)NC2CCCCC2)c2ccccc2C)cc1F` (stereo not drawn), the inhibition of growth at 50 µg/mL in assay [1] was 0%; in [3], 0%; in [5], 25%; in assay [6], 0%; in assay [7], 22%; in assay [8], 29%. For the same molecule, the inhibition of growth at 50 µg/mL in [9] was found to be 38%; in [10], 0%; in assay [11], 0%; in assay [12], 44%. Also, the inhibition at 500 µg/mL in assay [2] was 35%. Moreover, in [4], at 100 µg/mL the inhibition was 13%.

As to `Cc1ccc(N(C(=O)c2nnsc2C)C(C(=O)NC2CCCCC2)c2ccc(Cl)cc2)cc1F` (stereo not drawn), the inhibition of growth at 50 µg/mL in assay [1] was found to be 0%; in assay [3], 18%; in [5] it was 13%; in [6], 0%; in assay [7] it was 22%; in assay [8], 0%. The inhibition of growth at 50 µg/mL in assay [9] is 0%; in assay [10], 0%; in assay [11] it was 0%; in [12], 6%. In assay [2], the inhibition at 500 µg/mL was determined as 14%. In assay [4], this molecule came in with an inhibition at 100 µg/mL of 8%.

For the molecule `Cc1ccc(N(C(=O)c2nnsc2C)C(C(=O)NC2CCCCC2)c2ccc(O)cc2)cc1F` (stereo not drawn), the inhibition of growth at 50 µg/mL in [1] was found to be 0%; in assay [3] it was 45%; in assay [5], 25%; in [6], 14%; in assay [7], 22%; in assay [8] it was 36%. For the same molecule, the inhibition of growth at 50 µg/mL in assay [9] stood at 13%; in assay [10], 0%; in [11], 0%; in [12], 25%. In addition, the inhibition at 500 µg/mL in assay [2] was 34%. For the same molecule, in assay [4], testing at 100 µg/mL gave an inhibition of 9%.

Regarding `Cc1ccc(N(C(=O)c2nnsc2C)C(C(=O)NC2CCCCC2)c2ccccc2Cl)cc1F` (stereo not drawn), the inhibition of growth at 50 µg/mL worked out at 0% in assay [1]; 0% in [3]; 0% in assay [5]; 45% in assay [6]; 22% in [7]; 0% in assay [8]. Further, the inhibition of growth at 50 µg/mL in assay [9] was 0%; in [10], 0%; in assay [11], 0%; in assay [12], 25%. The same molecule registered an inhibition at 500 µg/mL in [2] of 53%. The molecule also had an inhibition at 100 µg/mL in [4] of 16%.

Regarding `Cc1ccc(N(C(=O)c2nnsc2C)C(C(=O)NC2CCCCC2)c2ccc(C(F)(F)F)cc2)cc1F` (stereo not drawn), the inhibition of growth at 50 µg/mL is 0% in assay [1]; 0% in assay [3]; 0% in [5]; 9% in [6]; 22% in assay [7]; 14% in [8]. The inhibition of growth at 50 µg/mL in [9], in [10], in [11] and in assay [12] was 0% each time. The molecule also showed an inhibition at 500 µg/mL in assay [2] of 36%. Further, in [4], the inhibition at 100 µg/mL was determined as 27%.

On to `Cc1ccc(N(C(=O)c2nnsc2C)C(C(=O)NC(C)C)c2ccccc2)cc1F` (stereo not drawn), for which the inhibition of growth at 50 µg/mL in assay [1] came to 0%; in [3], 9%; in assay [5] it was 0%; in assay [6], 27%; in assay [7], 2%; in [8] it was 14%. In addition, the inhibition of growth at 50 µg/mL in [9] was determined as 13%; in assay [10] it was 0%; in [11] it was 0%; in [12], 38%. In addition, in assay [2], testing at 500 µg/mL gave an inhibition of 15%. This molecule gave an inhibition at 100 µg/mL in assay [4] of 5%.

For `Cc1ccc(N(C(=O)c2nnsc2C)C(C(=O)NC(C)C)c2ccc(Cl)cc2)cc1F` (stereo not drawn), the inhibition of growth at 50 µg/mL in assay [1] worked out at 28%; in [3], 0%; in [5] it was 13%; in assay [6], 0%; in [7], 15%; in [8], 14%. Also, the inhibition of growth at 50 µg/mL in assay [9] was determined as 38%; in assay [10], 0%; in assay [11] it was 0%; in assay [12], 38%. The molecule also came in with an inhibition at 500 µg/mL in [2] of 12%. Testing at 100 µg/mL in assay [4] gave an inhibition of 20%.

Consider `Cc1ccc(C(C(=O)NC(C)C)N(C(=O)c2nnsc2C)c2ccc(C)c(F)c2)cc1` (stereo not drawn), for which the inhibition of growth at 50 µg/mL amounted to 11% in assay [1]; 45% in assay [3]; 25% in assay [5]; 0% in assay [6]; 37% in [7]; 29% in assay [8]. Also, the inhibition of growth at 50 µg/mL in assay [9] turned out to be 31%; in assay [10] it was 0%; in assay [11], 14%; in assay [12], 13%. The molecule further gave an inhibition at 500 µg/mL in assay [2] of 31%. Besides, testing at 100 µg/mL in assay [4] gave an inhibition of 7%.

For `Cc1ccc(N(C(=O)c2nnsc2C)C(C(=O)NC(C)C)c2cccc(O)c2)cc1F` (stereo not drawn), the inhibition of growth at 50 µg/mL in assay [1] stood at 0%; in assay [3] it was 0%; in assay [5] it was 11%; in assay [6], 0%; in assay [7] it was 2%; in assay [8], 14%. The inhibition of growth at 50 µg/mL was 0% in assay [9], 0% in assay [10], 0% in [11] and 38% in [12]. Further, in [2], the inhibition at 500 µg/mL was found to be 20%. At 100 µg/mL the inhibition in assay [4] was 4%.

Regarding `Cc1ccc(N(C(=O)c2nnsc2C)C(C(=O)NC2CCCCC2)c2cccc(F)c2)cc1F` (stereo not drawn), the inhibition of growth at 50 µg/mL came out at 11% in [1]; 27% in [3]; 25% in [5]; 9% in [6]; 2% in assay [7]; 43% in assay [8]. For the same molecule, the inhibition of growth at 50 µg/mL came out at 50% in [9], 8% in assay [10], 0% in [11] and 44% in assay [12]. Moreover, at 500 µg/mL the inhibition in assay [2] was 30%. Besides, the inhibition at 100 µg/mL in [4] was found to be 52%.
